UBC9 SUMO inh – inhibitors of human SUMOylation (UBC9). HTRF SUMOylation assay, SAE1/SAE2 + UBC9, in vitro. P63279. AID 2006. inhibition, % at 35 µM. 0.36% of 290,000 active; in the data active = inhibition above about 50%, passing the limit was not always enough; inconclusive = no clear call, values can overlap the other calls
Target sequence (P63279 whole entry, looked up): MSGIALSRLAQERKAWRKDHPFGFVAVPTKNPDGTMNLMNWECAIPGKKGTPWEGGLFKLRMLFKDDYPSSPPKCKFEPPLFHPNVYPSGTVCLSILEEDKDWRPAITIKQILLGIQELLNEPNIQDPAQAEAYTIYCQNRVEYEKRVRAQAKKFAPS
Fh CTSL1 inh – counter-screen for PFM18AAP inhibitors: inhibitors of F. hepatica cathepsin L1; recombinant F. hepatica cathepsin L1, Z-Leu-Arg-MCA fluorescence; inhibition, % at 5.96 µM; 0.49% of 300,000 active; AID 1906;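 active = inhibition above the mean of all tested compounds plus 3 SD, set per screening campaign, cut at about 17% in these data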
UCH37 inh – inhibitors of human deubiquitinating enzyme UCH37. Q9Y5K5. purified proteasome/UCH37, Ub-AMC cleavage fluorescence. inhibition, % (test concentration not listed). 0.33% of 330,000 active. AID 588478;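 active = mean inhibition over replicate wells above about 20%, limit read from the data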
Target sequence (Q9Y5K5 whole entry, looked up): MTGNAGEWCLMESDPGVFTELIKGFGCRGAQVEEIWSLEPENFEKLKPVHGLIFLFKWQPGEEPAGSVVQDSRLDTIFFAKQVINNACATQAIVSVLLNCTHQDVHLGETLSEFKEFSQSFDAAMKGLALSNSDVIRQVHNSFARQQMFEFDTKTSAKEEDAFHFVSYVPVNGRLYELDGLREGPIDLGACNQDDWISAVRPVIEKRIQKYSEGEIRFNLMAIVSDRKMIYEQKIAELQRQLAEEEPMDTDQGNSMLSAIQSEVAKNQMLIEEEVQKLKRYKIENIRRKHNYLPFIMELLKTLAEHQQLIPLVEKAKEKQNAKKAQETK
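Signal – fluorescence, ex 355 nm, em 460 nm · System – Proteasome-bound UCH37 · Input – 0.15 nM proteasome as dispensed · Timing – 30 min preincubation with enzyme, 25 min cleavage at room temperature · Read-out basis – percent inhibition of cleavage signal versus uninhibited and no-proteasome wells · Medium – Tris-HCl pH 7.4 with ATP-MgCl2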
Neddyl block – blocks human cullin neddylation. P61081+Q13564. TR-FRET cullin neddylation, biochemical. inhibition, % at 25 µM. 0.58% of 360,000 active; in the data active = inhibition above about 36%
Neddyl conf – confirmation of human cullin neddylation inhibitors; 13% of 1,800 active; shares compounds with Neddyl block; calls only at 25 µM; AID 652217; TR-FRET cullin neddylation biochemical assay; in the data active = inhibition above about 40%;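 note: neddylation substrate is the cullin 1 ring ligase complex with SKP2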
A number is an active result; 0 = inactive; ? = inconclusive; - = no result given; + = active, no number. In the library only some 1.4% were active in any assay of this set; here they are far more common.

SMILES | UBC9 SUMO inh | Fh CTSL1 inh | UCH37 inh | Neddyl block | Neddyl conf
Cc1ccccc1C(=O)Nc1sc(C)c(C)c1C(=O)c1ccccc1 | 0 | 0 | 0 | 0 | -
COc1ccc(NN=C(C)C(=NO)C(=O)Nc2ccccc2)cc1 | - | - | 0 | - | -
CCSC1=C(C#N)C2(CCCCC2)C2=C(CC(C)(C)CC2=O)N1 | 0 | 0 | 0 | 44 | 0
CCCC(C(=O)NC1CCCC1)N(CC1CCCO1)C(=O)c1snc(C(N)=O)c1N (stereo not given) | 0 | 0 | 0 | 41.0 | 0
O=c1c(Cc2ccccc2)c(O)c2cccc3c4c(n1c23)CCCC4 | 0 | 0 | 0 | 39 | 0
CC(=NNC(=O)c1ccc(COc2ccccc2)cc1)c1ccncc1 | - | - | 0 | - | -
CCSC1=C(C#N)C(c2ccc(C)o2)CC(=O)N1 (stereo not given) | 0 | 0 | 0 | 39.6 | 0
C/C=C/C=NNc1nc(C)cc(=O)[nH]1 | - | - | 0 | - | -
Cc1ccc(C(=O)NCC(=O)OC2CCCCC2=O)cc1C (stereo not given) | - | - | 0 | 0 | -
COc1ccc2cc3cc(C(=O)N4CCCC(C)C4)oc3nc2c1 (stereo not given) | 0 | 0 | 0 | 45.0 | 0
COc1cccc(N(C(=O)c2snc(C(N)=O)c2N)C(C(=O)NCC2CCCO2)c2ccc(F)cc2)c1 (stereo not given) | 0 | 0 | 0 | 43.6 | 0
COC(=O)c1ccccc1NC(=O)NCC1CCCO1 (stereo not given) | 0 | 0 | 0 | 44.1 | 0
CC(C)CC(NC(=O)CCl)c1ccccc1 (stereo not given) | 0 | 0 | 0 | 0 | -
Oc1ccc(Br)cc1C=NNC(=S)NCCc1ccccc1 | - | - | 0 | - | -
CC(C)CN1C(=O)c2ccc(NC(=O)C3CC3)cc2C1=O | 0 | 0 | 0 | 41.4 | 0
Oc1ccccc1C=Nn1c(-c2cccs2)n[nH]c1=S | - | - | 0 | - | -
CN1c2ccccc2C(C)(C)[C@]12C=Cc1cc(O)ccc1O2 | 0 | 0 | 0 | 0 | -
O=C(NCCc1ccc(Cl)cc1)C1=CC=CN2CCS(=O)(=O)N=C12 | - | - | 0 | 46.2 | +
Cc1cccc(NC2=CC(=NS(=O)(=O)c3cccs3)c3ccccc3C2=O)c1 | - | - | 50.2 | - | -
CC(=O)c1cccc(-c2ccc3c(=O)[nH]c(Nc4ccccc4)cc3c2)c1 | - | 85.3 | 31.1 | 0 | -
COc1cc(C=NNC(=O)c2ccncc2)ccc1OC(C)=O | - | - | 0 | - | -
Cn1ccc2c(-c3cncc4ccccc34)cc3c(c21)C1CCC3O1 (stereo not given) | - | - | - | 45.9 | +
Cc1cccc(N(C(=O)c2snc(C(N)=O)c2N)C(C(=O)NCC2CCCO2)c2cccs2)c1 (stereo not given) | 0 | 0 | 0 | 44.5 | 0
CC(C)(C=NNC(=O)CSCc1ccccc1Cl)CCC#N | - | - | 0 | - | -
CC(=NOCC(=O)Nc1ccccc1C(=O)O)c1cccs1 | - | - | 0 | - | -
SMILES | UBC9 SUMO inh | Fh CTSL1 inh | UCH37 inh | Neddyl block | Neddyl conf
Cc1ccc(-c2nn(-c3ccccc3)cc2C2CC(c3cccs3)=NN2C(=O)CCCC(=O)O)cc1 (stereo not given) | 0 | 0 | 0 | - | -
O=C(Nc1sc2c(c1C(=O)NCCO)CCCC2)c1ccco1 | 0 | 0 | 0 | 40 | -
COc1ccc(-c2nn(-c3ccccc3)cc2CO)cc1OC | 0 | 0 | 0 | 39.0 | 0
O=C(CN1C(=O)S/C(=C\c2ccc(-c3cc(C(=O)O)ccc3Cl)o2)C1=O)Nc1ccc2c(c1)OCO2 | 84 | - | - | 0 | -
COc1ccc(-c2cc(C(=O)N(C)CCc3ccc(OC)c(OC)c3)c3ccccc3n2)cc1 | 0 | - | 0 | 45.5 | 0
COc1ccc(S(=O)(=O)NN=C(C)c2cccc(NC(=O)c3ccccc3Cl)c2)cc1 | - | - | 0 | - | -
COc1ccc(C(=O)NC2CC3CCCC(C2)N3Cc2ccccc2)c(OC)c1 (stereo not given) | 0 | 0 | 0 | 41.7 | 0
Cc1cc(/C=C(\C#N)C(=O)NC2CCCCCC2)c(C)[nH]1 | 0 | 0 | - | 0 | -
CC(C)c1c(C(=O)NN=Cc2ccccc2C(=O)O)nnn1-c1nonc1N | - | - | 0 | - | -
Cc1ccc(C=Nn2cc(-c3ccccc3)[nH]c2=S)s1 | - | - | 0 | - | -
Cc1cc(C=NNC(=O)C(=O)NCc2ccccn2)c(C)n1-c1cccc(Br)c1 | - | - | 0 | - | -
CCNC(=O)COC(=O)c1ccc(-c2nc3ccccc3s2)s1 | 0 | 0 | 0 | 56.2 | 0
CCOc1ccc2c(CC)cc(=O)oc2c1OCC | 0 | 0 | 0 | - | -
CC(=NNC(=O)COc1ccccc1[N+](=O)[O-])c1cccs1 | - | - | 0 | - | -
Cc1csc2ncc(C(=O)NCCc3ccccc3)c(=O)n12 | 0 | 0 | 0 | 47 | 0
COCCNc1c2c(c(C#N)c3nc4ccccc4n13)CCCC2 | 0 | 0 | 0 | 52.7 | +
O=C(O)CCC(=O)N1N=C(c2cccs2)CC1c1cn(-c2ccccc2)nc1-c1ccccc1 (stereo not given) | 0 | 0 | 0 | 40.4 | -
N#Cc1nc(COc2ccc(Cl)cc2)oc1N1CCCCCC1 | 0 | 60 | 0 | 0 | -
O=C(CCN1C(=O)C2CC=CCC2C1=O)OCC(=O)c1ccc(F)cc1 (stereo not given) | - | - | - | 0 | -
CC(C)OC(=O)C(C#N)c1nc2ccccc2nc1N1CCCC1 (stereo not given) | 0 | 0 | 0 | 41.0 | 0
O=C(COC(=O)c1cc(NS(=O)(=O)c2cccs2)ccc1O)Nc1cc(Cl)ccc1Cl | 69 | 0 | 0 | - | -
Fc1ccccc1C=NN1CCN(Cc2ccccc2Cl)CC1 | - | - | 0 | - | -
CC(=NNC(=O)c1cc(-c2ccccc2)nc2c(Cl)cccc12)c1cccnc1 | - | - | 0 | - | -
O=c1oc2c3c4c(cc2s1)CCCN4CCC3 | 78 | 0 | 0 | 0 | -
COc1ccccc1N1CCN(CC(O)c2ccc3cc[nH]c3c2)CC1 (stereo not given) | 0 | 0 | 0 | 43.9 | 0
SMILES | UBC9 SUMO inh | Fh CTSL1 inh | UCH37 inh | Neddyl block | Neddyl conf
COC(=O)CCC(=O)N1CN2CN(C(=O)CCC(=O)OC)CC([N+](=O)[O-])(C2)C1 | 0 | 18 | 0 | 0 | -
O=C(NCc1ccccc1)C(=NO)c1ccccc1 | - | - | 0 | - | -
Cc1cc(F)ccc1S(=O)(=O)Nc1ccccc1C(=O)NC1CCN(Cc2ccccc2)CC1 | - | - | 0 | 46.7 | +
COc1ccc(CCNC(=O)C2=CC=CN3CCS(=O)(=O)N=C23)cc1 | - | - | 0 | 0 | -
CNc1c(NS(=O)(=O)c2ccc(C(C)(C)C)cc2)c(=O)oc2ccccc12 | 0 | 0 | 0 | 42.1 | 0
O=c1[nH]c2ccccc2c2cn(-c3ccccc3)nc12 | 0 | 0 | 0 | 41.6 | 0
Cn1c(N/N=C/c2cccs2)nc2c1c(=O)n(Cc1ccccc1)c(=O)n2C | 0 | 0 | - | 38.8 | 0
Nc1ccc(C(=O)N/N=C2\CCCc3c2[nH]c2ccccc32)cc1 | 0 | 0 | - | 45 | 0
COc1ccc(OCC(=O)N/N=C/c2ccc(N(C)C)cc2)cc1 | 0 | 0 | - | 44.8 | +
Cc1c(N=C2SCC(=O)N2N=Cc2ccccc2)c(=O)n(-c2ccccc2)n1C | - | - | 0 | - | -
COc1ccccc1-c1sc2cc3c(cc2c1C#Cc1cncn1C)OCO3 | - | - | 0 | 30 | +
CCCC(NC(=O)CCl)c1ccccc1 (stereo not given) | 0 | 22.3 | 0 | 0 | -
O=C(NN=Cc1ccccc1Br)c1cccc(S(=O)(=O)N2CCOCC2)c1 | - | - | 0 | - | -
CC1Oc2ccccc2C=C1/C=N/NC(=O)c1ccccc1O (stereo not given) | 0 | 0 | - | 51 | 0
Cc1nnc2ccc(-c3ccc(NS(=O)(=O)c4ccc(Cl)s4)cc3)nn12 | - | - | 0 | 41.0 | -
COC(=O)C(C#N)c1nc2ccccc2nc1N1CCCC1 (stereo not given) | 0 | 0 | 0 | 0 | -

Screening data deposited in PubChem BioAssay by several laboratories.
